Assay results collected from several papers.
CDK2: Cyclin-dependent kinase 2 (CDK2, Homo sapiens, UniProt P24941)

Compound | target | assay | test system | conditions | measurement | result
Cc1cc(O)c(-c2ccc([C@@H](C)CN(C)C)cc2)c2c1[nH]c(=O)c1sccc12 | MAP kinase-activated protein kinase 3 (MAPKAPK3, Homo sapiens, UniProt Q16644) | enzyme activity, inhibitor |  | 0.1 µM | inhibition | -21.1%
Cc1cc(S(=O)(=O)NCCO[C@H]2CC[C@H](CN3CCC(c4ccc5c(c4)n(C)c(=O)n5C4CCC(=O)NC4=O)CC3)CC2)ccc1Nc1ncc(C(F)(F)F)c([C@H]2CC[C@@](C)(O)CC2)n1 (stereo partly drawn) | CDK2 | protein level, degrader, western blot | MKN-1 |  | Dmax | 90%
C#Cc1cc(-c2cc(Nc3nc(N[C@@H](C)c4ccc(F)cn4)ncc3Cl)n[nH]2)ccc1C=O | Tyrosine-protein kinase Fyn (FYN, Homo sapiens, UniProt P06241) | enzyme activity, inhibitor |  | 0.2 µM | inhibition | 66.5%
Cc1cc(S(=O)(=O)NC2CCC(CC3CCN(c4ccc(C5CCC(=O)NC5=O)cc4)CC3)CC2)ccc1Nc1ncc(C(F)(F)F)c(N2CCC[C@](C)(O)C2)n1 (stereo partly drawn) | CDK2 | protein level, degrader, western blot | MKN-1 |  | Dmax | 80%
COc1cc(Br)cc(C2NC(=O)NC(C)=C2C(=O)OCc2ccccc2)c1O (stereo not drawn) | Voltage-dependent L-type calcium channel subunit alpha-1C (Cacna1c, Rattus norvegicus, UniProt P22002) | ion current, inhibitor, patch clamp | HEK293 | 10 µM | inhibition | > 60%
NC/C(=C\F)COc1cccc(Cn2c(=S)[nH]c(=O)c3[nH]cnc32)c1 | Voltage-dependent N-type calcium channel subunit alpha-1B (Cacna1b, Rattus norvegicus, UniProt Q02294) | ligand displacement, radioligand |  | 10 µM | inhibition | < 50%
C1=C/COCc2cc(ccc2OCCN2CCCC2)Nc2nccc(n2)-c2cccc(c2)COC/1 | Cyclin-dependent kinase 2 homolog (CRK2, Plasmodium falciparum, UniProt P61075) | cell-free assay |  | 0.1 µM | remaining signal | 85%
Cc1cc(=O)oc2cc(NC(=O)[C@H](CCCN=C(N)N)NC(=O)[C@H](CCCN=C(N)N)NC(=O)OCc3ccccc3)ccc12 | Cathepsin B (CTSB, Homo sapiens, UniProt P07858) | enzyme activity, substrate, fluorescence |  | pH 5 | Km | 858 µM
Cc1cc(S(=O)(=O)NCCO[C@H]2CC[C@H](CN3CCC(c4ccc5c(c4F)n(C)c(=O)n5C4CCC(=O)NC4=O)CC3)CC2)ccc1Nc1ncc(C(F)(F)F)c([C@H]2CC[C@@](C)(O)CC2)n1 (stereo partly drawn) | CDK2 | protein level, degrader, western blot | MKN-1 |  | Dmax | 86%
CCN1/C(=C/C(C)=O)Sc2ccc(F)cc21 | Alpha-1A adrenergic receptor (Adra1a, Rattus norvegicus, UniProt P43140) | ligand displacement, radioligand |  | 10 µM | inhibition | 1.54%
CCCCC(=O)Nc1ccc(-c2ccc3ncn(CCC)c(=O)c3c2)cn1 | Serine/threonine-protein kinase D3 (PRKD3, Homo sapiens, UniProt O94806) | binding, competition with immobilised ligand |  | 0.5 µM | remaining binding | 92%
C[C@]1(O)CCCN(c2nc(Nc3ccc(S(=O)(=O)N[C@H]4CC[C@H](CN5CCN(c6ccc(C7CCC(=O)NC7=O)cc6F)CC5)CC4)cc3F)ncc2C(F)(F)F)C1 (stereo partly drawn) | CDK2 | protein level, degrader, western blot | TOV21G |  | Dmax | 95%
